Data on ten compounds can be found in ChEMBL document CHEMBL1269004, “Synthesis of a 6-methyl-7-deaza analogue of adenosine that potently inhibits replication of polio and dengue viruses” (J Med Chem, 2010).

The IC50 is the concentration at which inhibition is half-maximal.

Experiment [1] in a line: Binding affinity to Poliovirus RNA-dependent RNA polymerase. The arrangement: species or system Enterovirus C. The settings on record: read-out: Kd(app).
A short description of experiment [2]: Cytotoxicity against human HeLaS3 cells after 24 hrs by celltiter-glo assay. In kind it is cell-based. The settings on record: HeLa S3, 24 h. Summed up:
(§1)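 HeLa S3 cells (4 × 10^3/well, plated 24 h before) exposed to a nucleoside concentration series at 37 °C, final 0.1% DMSO, for 7, 24 or 48 h. Cells PBS-washed; viability read as ATP-dependent luminescence (CellTiter-Glo) after 10 min at 22 °C. IC50 from a four-parameter fit of luminescence vs concentration.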
On the technique in general: ATP-based viability assays read luminescence as a measure of living cells.

Experiment [3] in a line: Cytotoxicity against human HeLaS3 cells after 48 hrs by celltiter-glo assay. In kind it is cell-based. The settings on record: HeLa S3, 48 h. Summed up:
as §1

In experiment [4] the test system is dengue virus type 2. As to the kind of experiment: Antiviral activity against Dengue virus type 2 in BHK-21 cells assessed as inhibition of viral replication after 24 hrs by luciferase assay. It is filed as functional, organism-based. The settings on record: BHK-21, 24 h. Summed up: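 BHK-21 cells stably carrying a luciferase DENV2 replicon, grown in DMEM/F-12 with 10% FBS. Seeded 24 h ahead, then exposed for 24 h to a nucleoside concentration series in media with 1% DMSO. Cells PBS-washed and lysed; luciferase luminescence read on the lysate.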

Experiment [5] deals with Enterovirus C. In words: Antiviral activity against Poliovirus infected in human HeLaS3 cells assessed as inhibition of viral replication treated 1 hr before infection measured after 2 days. To be noted: HeLa S3. In kind it is functional, organism-based. In short, it runs like this: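 HeLa S3 cells (1 × 10^5, plated 1 day prior) pretreated 1 h at 37 °C with nucleoside in 0.1% DMSO media, then infected with 1 × 10^6 PFU PV in PBS for 15 min at room temperature. Refed with nucleoside-containing media and infected 6 h at 37 °C. Cell-associated virus released by 3 freeze-thaw cycles and titered by plaque assay on HeLa S3 under 1% agarose for 2 days, with crystal violet stain. IC50 from a four-parameter fit.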

Experiment [6] can be described thus: Cytotoxicity against human HeLaS3 cells after 7 hrs by celltiter-glo assay. It is filed as cell-based. To be noted: HeLa S3, 7 h. In short, it runs like this:
as §1

Experiment [7] has as its system Enterovirus C. In words: Activity at Poliovirus RNA-dependent RNA polymerase assessed as incorporation into opposite adenine and guanine of viral RNA by denaturing PAGE analysis. Summed up:
(§2)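 Pre-assembled PV 3Dpol–sym/sub primer/template (32P end-labelled) complex formed for 3 min at 30 °C. Reaction at 30 °C in 50 mM HEPES pH 7.5 with 10 mM 2-mercaptoethanol, 5 mM MgCl2, 1 µM 3Dpol, 0.5 µM duplex RNA and 0.5 mM NTP, started by adding nucleotide. Stopped at 1, 5 or 10 min, run on denaturing PAGE, phosphorimaged, and expressed as % incorporation relative to the natural NTP.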

In experiment [8] the test system is Enterovirus C. As to the kind of experiment: Activity at Poliovirus RNA-dependent RNA polymerase assessed as incorporation into opposite cytosine of viral RNA after 30 mins by denaturing PAGE analysis.
The test system of experiment [9] is Enterovirus C. As to the kind of experiment: Activity at Poliovirus RNA-dependent RNA polymerase assessed as incorporation into opposite uracil and cytosine of viral RNA by denaturing PAGE analysis. In short, it runs like this: as §2
Experiment [10] is described as follows: Cytotoxicity against human HeLaS3 cells at 100 uM after 24 hrs by celltiter-glo assay. In kind it is cell-based. To be noted: HeLa S3, 24 h. Summed up:
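HeLa S3 cells (4 × 10^3/well) treated 24 h at 37 °C in 0.1% DMSO. Viability measured as ATP luminescence (CellTiter-Glo) after PBS wash, read after 10 min at 22 °C, and reported as % viable cells.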

Experiment [11] deals with dengue virus type 2. As to the kind of experiment: Antiviral activity against Dengue virus type 2 in Vero cells assessed as inhibition of viral RNA replication […] by RT-PCR analysis. It is filed as functional, organism-based.
For experiment [12], the system named is dengue virus type 2. In words: Antiviral activity against Dengue virus type 2 in Vero cells assessed as inhibition of viral replication after 6 days using neutral red dye by plaque assay. In kind it is functional, organism-based. The settings on record: 144 h. Summed up:
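Cells infected with DENV2, then treated for 24 h at 37 °C with a concentration series in 1% DMSO media. Supernatant overlaid with 0.9% low-melting agarose in EMEM/0.5% FBS for 6 days at 37 °C, then a second agarose layer with 0.015% neutral red added overnight. Plaques counted as PFU/ml; IC50 from a four-parameter fit of titer vs concentration.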

Active and inactive are the calls of the source. The rule behind the calls is not given here.

Take `NC(=O)c1ncn([C@@H]2O[C@H](COP(=O)(O)OP(=O)(O)OP(=O)(O)O)[C@@H](O)[C@H]2O)n1` [RTP]: the Kd in [1] stood at 496 µM.

Consider `COC[C@H]1O[C@@H](n2ccc3c(C)ncnc32)[C@H](O)[C@@H]1O`, for which the IC50 in experiment [2] was greater than 100 µM; in experiment [3], greater than 100 µM; in the experiment on dengue virus type 2 [4] it was greater than 10 µM; in the experiment on Enterovirus C [5], greater than 10 µM; in experiment [6], greater than 100 µM.

Take `Nc1ncnc2c1ncn2[C@@H]1O[C@H](COP(=O)(O)OP(=O)(O)OP(=O)(O)O)[C@@H](O)[C@H]1O` [ADENOSINE TRIPHOSPHATE]: the Kd in experiment [1] came out at 134 µM.

On to `Cc1ncnc2c1ccn2[C@@H]1O[C@H](COP(=O)(O)OP(=O)(O)OP(=O)(O)O)[C@@H](O)[C@H]1O`, for which, in the experiment on Enterovirus C [7], the result was inactive. For the same compound, the Activity in the experiment with Enterovirus C [8] came out at 60%. In experiment [1], the Kd was determined as 120 µM. Further, the result in the experiment with Enterovirus C [9] was Active.

With `Cc1ccnc2c1ncn2[C@@H]1O[C@H](CO)[C@@H](O)[C@H]1O`, the half-inhibitory concentration (IC50) in [2] is greater than 100 µM; in [3], greater than 10 µM; in the experiment with dengue virus type 2 [4] it was greater than 10 µM; with Enterovirus C [5] it was greater than 10 µM; in [6] it was greater than 100 µM.

On to `Cc1ncnc2c1ccn2[C@@H]1O[C@H](CO)[C@@H](O)[C@H]1O`, for which the IC50 in experiment [10] turned out to be 0.986 µM; with dengue virus type 2 [11], 0.039 µM; in experiment [3], 0.224 µM; in the experiment with dengue virus type 2 [4] it was 0.877 µM; in the experiment with Enterovirus C [5], 0.011 µM; in the experiment with dengue virus type 2 [12], 0.062 µM. For the same compound, the half-maximal inhibitory concentration (IC50) in experiment [6] is greater than 100 µM.

As to `Cc1ncnc2c1ncn2[C@@H]1O[C@H](COP(=O)(O)OP(=O)(O)OP(=O)(O)O)[C@@H](O)[C@H]1O`, the outcome in the experiment on Enterovirus C [7] was inactive. In the experiment on Enterovirus C [8], the Activity turned out to be 40%. Moreover, in experiment [1], the Kd worked out at 170 µM. For the same compound, in the experiment on Enterovirus C [9], the result was Active.

Regarding `Cc1nccc2c1ncn2[C@@H]1O[C@H](CO)[C@@H](O)[C@H]1O`, the IC50 is greater than 100 µM in [2]; greater than 100 µM in [3]; greater than 10 µM in the experiment with dengue virus type 2 [4]; greater than 10 µM in the experiment on Enterovirus C [5]; greater than 100 µM in experiment [6].

Consider `Cc1ncnc2c1ncn2[C@@H]1O[C@H](CO)[C@@H](O)[C@H]1O`, for which the IC50 in experiment [2] worked out at 6.68 µM; in experiment [3] it was 2.2 µM; in the experiment with dengue virus type 2 [4], 5.46 µM; in the experiment on Enterovirus C [5], 1.01 µM; in experiment [6], 17.7 µM.

Take `Nc1ncnc2c1ccn2[C@@H]1O[C@H](CO)[C@@H](O)[C@H]1O` [TUBERCIDIN]: the half-inhibitory concentration (IC50) amounted to 0.819 µM in [2], 0.4 µM in experiment [3], 0.03 µM in the experiment on Enterovirus C [5] and 1.44 µM in experiment [6].
